The results in this text go back to PubChem BioAssay.

The nature of test [1]: yeast TOR pathway RPL19A-GFP modulators, primary screen, cell-based, S. cerevisiae, multiplex flow cytometry (AID 1862; in the data active = percent of DMSO control GFP below about 86%;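 note: lower values mimic rapamycin by blocking the RPL19A rise seen in DMSO cells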). The note with it: S. cerevisiae RPL19A-GFP strain, flow cytometry fluorescence, 3 h; at 10 µM; stronger effect = lower value.
The nature of test [2]: modulators of MEP2-GFP levels in yeast, primary screen, S. cerevisiae, multiplex flow cytometry (AID 1867;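 active = GFP response, as percent of the DMSO control, above the screen-wide mean plus 3 SD, about 139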;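 note: median GFP channel fluorescence of barcode-gated MEP2-GFP cells measured by flow cytometry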). The note with it: S. cerevisiae MEP2-GFP strain, 3 h, at 10 µM, stronger effect = higher value, 100% means same as DMSO wells.
Test [3] in a line: modulators of CIT2-GFP expression in yeast, primary screen, S. cerevisiae, GFP fusion, multiplex flow cytometry (AID 1870;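 active = percent response above a set limit, the screen-wide mean plus 3 SD, cut at about 130% in these data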;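 note: barcoded CIT2-GFP strain pooled with four other GFP strains with rapamycin as positive control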). The note with it: 3 h, at 10 µM, stronger effect = higher value.
Test [4] in a line: modulators of LAP4-GFP expression in yeast, primary screen, S. cerevisiae, multiplex flow cytometry (AID 1873;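 active = GFP signal, as percent of the solvent control, above the screen mean plus 3 SD, about 149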). The note with it: 3 h, at 10 µM, stronger effect = higher value.
The nature of test [5]: modulators of AGP1-GFP expression in yeast TOR pathway, primary screen, cell-based, multiplex flow cytometry, S. cerevisiae (AID 1887;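 active = GFP signal above the screen-wide mean plus 3 SD, that is over about 124.5% of the solvent control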;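 note: AGP1-GFP fusion strain of S. cerevisiae within a five-strain barcoded multiplex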). The note with it: 3 h, at 10 µM, stronger effect = higher value.
Test [6] is described as follows: RPL19A-GFP modulators, yeast TOR pathway, confirmation, cell-based, S. cerevisiae, flow cytometry, cherry picks, mother/daughter gates (AID 2270;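 active = GFP response below 50% of the DMSO control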). The note with it: S. cerevisiae RPL19A-GFP strain, 3 h, at 10 µM, stronger effect = lower value, 100 = same GFP as DMSO wells.
Test [7] is described as follows: LAP4-GFP expression modulators in yeast, confirmation, cell-based, cherry picks, flow cytometry, mother/daughter gates (AID 2271;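 active = GFP response above 150% of the DMSO control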;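 note: ratio of sample to DMSO plate mean so 100% equals DMSO level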). The note with it: S. cerevisiae LAP4-GFP strain, 3 h, at 10 µM, stronger effect = higher value, 100 means same as DMSO control. The procedure, abridged: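 Material – Alexa Fluor 633-labelled Saccharomyces cerevisiae GFP-fusion strain, single-plex · Incubation – compound exposure 3 h at 30 °C, end-over-end rotation · Measured by – GFP by flow cytometry · Measure – median GFP fluorescence as percent of plate-mean DMSO wells · Control set – positive rapamycin (400 ng/mL), negative DMSO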

The nature of test [8]: modulators of MEP2-GFP levels in yeast, confirmation, S. cerevisiae, flow cytometry GFP, cherry picks (AID 2272).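 Note: ratio of well signal to plate DMSO mean so 100% equals DMSO level.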 The note with it: S. cerevisiae MEP2-GFP strain, 3 h, at 10 µM, stronger effect = higher value.
A short description of test [9]: modulators of CIT2-GFP expression in yeast, confirmation, S. cerevisiae, GFP fusion, cherry picks, mother/daughter gates (AID 2274;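 active = GFP response above 150% of the DMSO level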). The note with it: S. cerevisiae CIT2-GFP strain, flow cytometry, 3 h, at 10 µM, stronger effect = higher value.
Test [10] in a line: inhibitors of CD8+ T cell-vesicle binding, pilot screen, LFA-1/ICAM-1 modulator project, MLPCN validation set, flow cytometry (AID 2523;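 active = response below a set limit, under 55% cells CD8-positive and vesicle-bound, and CD8 cells' 90th-percentile brightness under 279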;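 for vesicle binding response: mean PE anti-B7-1 fluorescence of CD8+ cells relative to row control; 100% = QL9-loaded vesicles with DMSO vehicle in the same plate row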). The note with it: 2C mouse CD8+ T cells, at 7 µM, stronger effect = lower value; double positive events: measured here: CD8+/vesicle+ event percentage.
The mark [11] stands for this setting: measured here: daughter cell gate.
The mark [12] stands for this setting: measured here: mother cell gate.
Setting [13] is: measured here: daughter cell gate response.
The mark [14] stands for this setting: measured here: mother cell gate response.

Results filed as inconclusive are left out. Active and inactive are the calls of the source.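 Rule for the calls, unless noted: active = GFP response above 150% of the DMSO control; inconclusive = Fewer than 70 cells counted for a yeast strain; inactive = the rest.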

With `Cc1ccc2[nH]c3c(c2c1)CCNC3=O`, the percent of DMSO control GFP in test [1] was 99.1% (inactive). For the same molecule, the GFP response vs DMSO in test [2] was 95.9% (inactive); in test [4] it was 91.3% (inactive); in [6] it was 101% (inactive); in [6] (setting [11]), 100%; in test [6] (setting [12]), 103%; in [8], 100% (inactive). Besides, in [3], the percent response of DMSO control was 104% (inactive). Further, the GFP response, % of DMSO is 98.7% (inactive) in [5], 111% (inactive) in test [9], 106% in test [9] (setting [11]) and 114% in test [9] (setting [12]). Further, the GFP response relative to DMSO in test [7] was 91.4% (inactive); in test [7] (setting [13]) it was 92.5%; in [7] (setting [14]), 94.2%. In [10], this molecule returned a double positive events of 57.6%. In addition, the vesicle binding response in test [10] was 187% (inactive).

Turning to `CC(NCCc1ccc(O)cc1)C(O)c1ccc(O)cc1` (configuration not stated), in test [1], the percent of DMSO control GFP was 92.4% (inactive). In addition, the GFP response vs DMSO in [2] is 144% (active); in test [4] it was 80.9% (inactive); in test [6], 93% (inactive); in [6] (setting [11]), 91.6%; in test [6] (setting [12]), 94.1%; in test [8] it was 100% (inactive). Also, the percent response of DMSO control in [3] is 91.3% (inactive). For the same molecule, the GFP response, % of DMSO is 93.1% (inactive) in test [5], 101% (inactive) in test [9], 101% in test [9] (setting [11]) and 103% in [9] (setting [12]). The GFP response relative to DMSO in test [7] is 97.9% (inactive); in test [7] (setting [13]), 96%; in [7] (setting [14]), 98.3%. In [10], this molecule returned a double positive events of 59%. The vesicle binding response in test [10] was 174% (inactive).

`CC(=O)[C@@]1(O)CC[C@H]2[C@@H]3CCC4=CC(=O)CC[C@]4(C)[C@H]3[C@@H](O)C[C@@]21C`: in [1], the percent of DMSO control GFP was 104% (inactive). Besides, the GFP response vs DMSO in [2] is 95.9% (inactive); in [4], 90.3% (inactive); in test [6] it was 99.3% (inactive); in [6] (setting [11]) it was 99.3%; in test [6] (setting [12]), 99.7%; in test [8], 102% (inactive). Moreover, in [3], the percent response of DMSO control is 94.9% (inactive). The GFP response, % of DMSO in test [5] is 96.4% (inactive); in test [9], 96.4% (inactive); in [9] (setting [11]), 98.3%; in [9] (setting [12]), 94.5%. Also, the results for the GFP response relative to DMSO in [7], in [7] (setting [13]) and in test [7] (setting [14]) were 97.7% (inactive), 97.9% and 96.5%, respectively. The double positive events in test [10] came out at 56.2%. Moreover, in test [10], the vesicle binding response is 182% (inactive).

Take `CNCCC(Oc1ccc(C(F)(F)F)cc1)c1ccccc1` (configuration not stated): the percent of DMSO control GFP in [1] was 89.8% (inactive). For the same molecule, the GFP response vs DMSO in test [2] is 141% (active); in test [4] it was 83.1% (inactive); in test [6], 98.4% (inactive); in test [6] (setting [11]) it was 97%; in test [6] (setting [12]) it was 99.1%; in test [8], 102% (inactive). Also, the percent response of DMSO control in test [3] is 107% (inactive). The GFP response, % of DMSO in test [5] was 90.3% (inactive); in [9], 93.9% (inactive); in test [9] (setting [11]), 94.8%; in test [9] (setting [12]), 93.4%. The values for the GFP response relative to DMSO in test [7], in test [7] (setting [13]) and in test [7] (setting [14]) were 97.4% (inactive), 95.6% and 101%, respectively. For the same molecule, the double positive events in [10] came to 58%. Moreover, in test [10], the vesicle binding response is 142% (inactive).

Take `CC(=O)[C@H]1CC[C@H]2[C@@H]3CCC4=CC(=O)CC[C@]4(C)[C@H]3CC[C@]12C`: the percent of DMSO control GFP in test [1] was 100% (inactive). Besides, the GFP response vs DMSO in [2] was 108% (inactive); in [4] it was 94.8% (inactive); in test [6], 99.9% (inactive); in test [6] (setting [11]), 99.3%; in test [6] (setting [12]), 100%; in test [8], 99.5% (inactive). In addition, the percent response of DMSO control in [3] is 98.6% (inactive). In addition, the GFP response, % of DMSO is 104% (inactive) in test [5], 97.8% (inactive) in test [9], 96.4% in test [9] (setting [11]) and 98% in [9] (setting [12]). Moreover, the GFP response relative to DMSO in [7] is 100% (inactive); in test [7] (setting [13]), 97.9%; in test [7] (setting [14]), 101%. In [10], this molecule yielded a double positive events of 64%. Moreover, the vesicle binding response in [10] is 119% (inactive).

`O=C(/C=C/c1ccccc1)c1ccccc1`: the percent of DMSO control GFP in test [1] is 92.8% (inactive). Also, the GFP response vs DMSO is 139% (inactive) in test [2]; 79.8% (inactive) in test [4]; 98% (inactive) in [6]; 100% in test [6] (setting [11]); 97.1% in test [6] (setting [12]); 104% (inactive) in test [8]. Moreover, the percent response of DMSO control in test [3] is 96.6% (inactive). In addition, the GFP response, % of DMSO in test [5] is 87.5% (inactive); in [9] it was 102% (inactive); in test [9] (setting [11]), 106%; in test [9] (setting [12]), 99.1%. Also, the values for the GFP response relative to DMSO in [7], in [7] (setting [13]) and in test [7] (setting [14]) were 97.7% (inactive), 96.5% and 94.6%, respectively. In addition, the double positive events in test [10] is 68%. Moreover, the vesicle binding response in [10] is 126% (inactive).
